Assay [1] in a line: inhibitors of TNFa-induced NFkB p65 translocation, primary screen, imaging, HUVEC, MLSMR starter and 10KST1 sets (AID 438).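 For inhibition: signal is the nuclear over cytoplasmic p65 intensity ratio per well.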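 Note: compound added about 3h40 before a 20 min TNFalpha stimulation.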 Particulars: HUVEC TNFa-induced p65 nuclear translocation; cell count: measured here: nuclei count (cytotoxicity indicator), at 2.08 µM; inhibition: at 2 µM, stronger effect = higher value, 0% TNFa-plus-vehicle, 100% no-TNFa wells.
A short description of assay [2]: inhibitors of E-selectin induction by TNFa, primary screen, imaging, HUVEC, immunofluorescence, MLSMR starter and 10KST1 sets (AID 487;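 active = visually confirmed hit in the image check and inhibition above 20%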;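 for inhibition: signal is fraction of cell area covered by stained E-selectin grains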;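 for nuclei count: 100% = median nuclei count of all wells on the same plate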). Particulars: HUVEC TNFalpha-induced E-selectin immunofluorescence imaging, at 2 µM; inhibition: stronger effect = higher value; nuclei count: measured here: cell number, toxicity.
Assay [3] in a line: DUSP6 inhibitors restoring Erk phosphorylation by chemical complementation, primary imaging in DUSP6-transfected HeLa (AID 609;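 active = compounds giving at least 50% inhibition in the cell-based MKP-3 phosphatase rescue imaging test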;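 for inhibition: phospho-Erk level distribution per well compared with pooled transfected vehicle control wells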). Particulars: HeLa MKP-3 transfected, phospho-Erk imaging KS statistic, at 10 µM, cells stimulated with TPA for 15 min.
Assay [4] concerns the target Dual specificity protein phosphatase 6 (Homo sapiens) (UniProt Q16828). Described as above. Particulars: HeLa MKP-3 transfected, phospho-Erk imaging KS statistic; at 10 µM; stronger effect = higher value; cells stimulated with TPA for 15 min.
Assay [5] has as its target Voltage-gated potassium channel subunit beta-2 (Rattus norvegicus) (UniProt P62483). As to the kind of experiment: KvBeta enzyme negative modulators, primary screen, biochemical, NADPH fluorescence (AID 622;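 active = fluorescence slope higher than the sample average by over 3 SD, cut at about -0.22 in these data, passing the limit was not always enough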;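 note: slope of raw intensity against log time taken from 70 to 1610 s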). Particulars: recombinant KvBeta, 4-cyanobenzaldehyde reduction, at 10 µM, stronger effect = higher value.
Assay [6] shares this target. As to the kind of experiment: KvBeta positive modulators, primary screen, biochemical, NADPH fluorescence (AID 623;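 active = NADPH fluorescence slope more negative than the mean of all samples by about 3 SD, 99.7% confidence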;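 note: fluorescence intensity change per second fitted from 20 to 320 s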). The conditions noted are these: Recombinant KvBeta, NADPH fluorescence decrease slope, 10 min; at 10 µM; stronger effect = lower value.
In assay [7] the target is Alpha-2C adrenergic receptor (Homo sapiens) (UniProt P18825). As to the kind of experiment: modulators of alpha2C/GIRK thallium flux, primary screen, cell-based, HEK293 alpha2C/GIRK1/2 (AID 624;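 active = fluorescence slope after compound addition differing from the mean of all screened samples at 99.7% confidence, in either direction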;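 note: slope of fluorescence ratio to pre-addition baseline per second over 15 to 24 s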). Particulars: thallium flux BTC fluorescence, at 10 µM, actives lie on both sides.
Sequence of Alpha-2C adrenergic receptor (Homo sapiens) (P18825 whole entry, looked up): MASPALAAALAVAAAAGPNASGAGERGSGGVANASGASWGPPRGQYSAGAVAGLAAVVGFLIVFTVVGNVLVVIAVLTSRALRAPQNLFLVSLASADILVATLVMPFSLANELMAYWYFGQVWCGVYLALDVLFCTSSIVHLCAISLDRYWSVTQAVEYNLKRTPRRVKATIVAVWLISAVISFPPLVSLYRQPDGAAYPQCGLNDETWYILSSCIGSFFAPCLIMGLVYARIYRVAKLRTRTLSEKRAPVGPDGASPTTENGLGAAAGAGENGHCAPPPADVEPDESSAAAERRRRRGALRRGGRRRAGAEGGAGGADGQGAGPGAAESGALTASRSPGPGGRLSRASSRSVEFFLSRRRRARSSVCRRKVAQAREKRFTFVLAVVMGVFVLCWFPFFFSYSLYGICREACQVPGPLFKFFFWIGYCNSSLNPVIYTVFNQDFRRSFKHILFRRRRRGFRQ
Assay [8] is described as follows: inhibitors of larval lipid processing in zebrafish, primary screen, whole organism, PED6 fluorescence, gall bladder and intestine (AID 686;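 active = a full or partial loss of lipid-probe fluorescence in the fish gall bladder, intestine or both, judged by eye; inactive = no fluorescence loss, or compound toxic to the fish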;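 note: larvae 5 to 7 days old with five fish per well; signal comes from phospholipase A2 cleavage of quenched PED6 carried via bile; overnight exposure to compound and PED6 before scoring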). The conditions noted are these: Zebrafish larvae PED6 lipid processing, fluorescence scoring; screened at 20 µM (by protocol). The gist of the method:
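Also added: quenched phospholipase substrate PED6, 100 nM final, ingested by larvae; System: zebrafish larvae, 5-7 d; Quantity: 5 larvae per well; Compound: 20 µM single dose; Schedule: overnight compound and PED6 incubation; Read-out: visual per-well fluorescence inhibition score; Measured by: By-eye fluorescence microscopy; Medium: E3.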

Assay [9] is described as follows: inhibitors of Chlamydomonas gravitaxis, primary screen, whole organism, Chlamydomonas reinhardtii, WT vs cilia-less mutant, absorbance, 96-well (AID 463189;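 active = inhibition at or above 50% relative to wild type and mutant plate controls; inactive = inhibition below 50%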;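 note: 0% = wild type cc124 cells in DMSO and 100% = ciliumless bld1 mutant cells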). The conditions noted are these: OD600 absorbance, 2 days, at 10 µM, stronger effect = higher value.
Where [10] appears, read: measured here: cell density z-score.
The mark [11] stands for this setting: measured here: nuclear c-Myc green intensity z-score.
Setting [12] is: measured here: nuclear pErk red intensity z-score, stronger effect = higher value.

Each structure is given as a SMILES string. Active and inactive are the calls of the source.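 Rule for the calls, unless noted: active = inhibition above 20% together with a positive visual image hit; inconclusive = visual image hit but inhibition not above 20%; inactive = no visual image hit.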

Sequence of Voltage-gated potassium channel subunit beta-2 (Rattus norvegicus) (P62483 whole entry, looked up): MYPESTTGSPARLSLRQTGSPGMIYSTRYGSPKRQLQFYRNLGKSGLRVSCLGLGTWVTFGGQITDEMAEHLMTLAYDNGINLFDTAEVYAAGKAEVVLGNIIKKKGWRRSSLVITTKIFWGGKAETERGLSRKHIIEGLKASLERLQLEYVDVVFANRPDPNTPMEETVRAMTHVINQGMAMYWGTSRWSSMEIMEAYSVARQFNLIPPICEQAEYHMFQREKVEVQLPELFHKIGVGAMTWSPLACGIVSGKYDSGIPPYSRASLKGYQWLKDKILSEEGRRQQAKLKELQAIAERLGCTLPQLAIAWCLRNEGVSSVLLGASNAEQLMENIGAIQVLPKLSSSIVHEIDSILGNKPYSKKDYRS
Sequence of Dual specificity protein phosphatase 6 (Homo sapiens) (Q16828 whole entry, looked up): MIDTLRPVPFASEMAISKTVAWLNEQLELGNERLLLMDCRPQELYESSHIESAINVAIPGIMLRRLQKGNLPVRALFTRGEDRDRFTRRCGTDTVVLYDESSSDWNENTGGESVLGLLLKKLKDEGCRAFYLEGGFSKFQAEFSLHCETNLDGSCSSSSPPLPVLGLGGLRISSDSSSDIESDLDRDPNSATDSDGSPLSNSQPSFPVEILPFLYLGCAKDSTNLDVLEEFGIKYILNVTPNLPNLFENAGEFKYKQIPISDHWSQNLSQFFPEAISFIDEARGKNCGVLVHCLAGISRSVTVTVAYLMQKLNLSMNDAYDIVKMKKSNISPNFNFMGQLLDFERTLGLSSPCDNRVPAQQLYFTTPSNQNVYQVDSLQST

A word on the inhibition: it is the relative decrease from the control value, in per cent. `CC1(C)Cc2c(c(-c3ccccc3)nc3[nH][nH]c(=O)c23)CO1`: the cell count in assay [1] stood at 666. The inhibition is -17.1% (inactive) in [1], -370% (inactive) in assay [2], -3.98% (inactive) in assay [4] and 21% (inactive) in assay [9]. In addition, in assay [2], the nuclei count is 162%. Besides, the z-score in assay [3] (setting [10]) was 0.742; in [3] (setting [11]), -0.0557; in assay [3] (setting [12]) it was 0.36. Moreover, the fluorescence slope in assay [5] was -0.513 (inactive). Also, the NADPH fluorescence slope in [6] is -7.2e-05 (inactive). Besides, the slope in assay [7] is 0.00403 (inactive). For the same compound, in assay [8], the result was inactive.

For `CC(C)(C)NCC(=O)c1c[nH]c2ccccc12`, in [1], the cell count was 535. Also, the inhibition is -1.7% (inactive) in assay [1], -49.5% (inactive) in assay [2], -1.75% (inactive) in assay [4] and -1.18% (inactive) in assay [9]. Also, the nuclei count in [2] is 146%. In addition, the z-score is -0.736 in [3] (setting [10]), 1.42 in assay [3] (setting [11]) and -0.666 in assay [3] (setting [12]). For the same compound, in assay [5], the fluorescence slope is -0.35 (inactive). Further, the NADPH fluorescence slope in assay [6] is 5.2e-06 (inactive). Besides, the slope in [7] was 0.00435 (inactive). In addition, in [8], the result was inactive.

Take `N#CC1=C2SCC(O)(c3ccccc3)N2C(=O)CC1c1ccccc1` (centres undefined): the cell count in [1] worked out at 487. Besides, the inhibition in assay [1] was 0.4% (inactive); in [2], -39.3% (inactive); in assay [4], -3.98% (inactive); in assay [9], 13.3% (inactive). The compound also came in with a nuclei count in assay [2] of 98.1%. Also, the z-score in assay [3] (setting [10]) was -0.384; in [3] (setting [11]), -0.62; in assay [3] (setting [12]) it was 2.84. Further, in [5], the fluorescence slope was -0.459 (inactive). In addition, the NADPH fluorescence slope in [6] is -0.00022 (inactive). In addition, the slope in [7] is 0.00444 (inactive). The outcome in assay [8] was inactive.

As for `CC(=O)C1=C(O)C(=O)N(c2cccc(C(=O)O)c2)C1c1ccccc1F` (centres undefined), the cell count in assay [1] is 545. Also, the inhibition in assay [1] was -2.4% (inactive); in assay [2], -73.9% (inactive); in assay [4] it was -9.66% (inactive); in assay [9], 3.92% (inactive). Further, the nuclei count in assay [2] came to 156%. For the same compound, the z-score in assay [3] (setting [10]) was -0.336; in assay [3] (setting [11]) it was 0.7; in assay [3] (setting [12]), 0.539. Moreover, the fluorescence slope in assay [5] was -0.505 (inactive). The NADPH fluorescence slope in assay [6] is -4.6e-05 (inactive). Further, the slope in assay [7] was 0.00649 (inactive). The result in [8] was inactive.

Regarding `O=C(O)C1CCCCN1S(=O)(=O)c1cccc2nsnc12` (centres undefined), in assay [1], the cell count turned out to be 488. The inhibition is 9.4% (inactive) in [1], -8.1% (inactive) in assay [2], -6.06% (inactive) in assay [4] and -16.5% (inactive) in assay [9]. Further, the nuclei count in [2] came out at 93.9%. In addition, the z-score in assay [3] (setting [10]) is -0.854; in [3] (setting [11]) it was 0.334; in assay [3] (setting [12]), -0.543. The fluorescence slope in [5] was -0.498 (inactive). Moreover, the NADPH fluorescence slope in [6] was -3.9e-05 (inactive). Besides, the slope in assay [7] is 0.0076 (inactive). Moreover, the call in assay [8] was inactive.

Regarding `CCCCOc1ccccc1/C=c1/sc2nc(-c3oc4ccccc4c3C)nn2c1=O`, the cell count in [1] turned out to be 431. Besides, the inhibition in [1] is 0.7% (inactive); in assay [2], -36.7% (inactive); in assay [4] it was 2.46% (inactive); in assay [9], -7.58% (inactive). This compound also had a nuclei count in assay [2] of 128%. For the same compound, the z-score in assay [3] (setting [10]) was 0.907; in [3] (setting [11]), 2.04; in [3] (setting [12]), -0.0877. Also, the fluorescence slope in assay [5] is -0.325 (inactive). Further, the NADPH fluorescence slope in assay [6] was -1e-05 (inactive). For the same compound, the slope in assay [7] is 0.00462 (inactive). In addition, the call in assay [8] was inactive.

Regarding `COc1ccc2[nH]c3c(N4CCN(Cc5ccc6c(c5)OCO6)CC4)ncnc3c2c1`, in assay [1], the cell count came to 428. In addition, the inhibition in [1] was -0.7% (inactive); in [2] it was -50.8% (inactive); in [4], 0.671% (inactive); in assay [9], 141% (active). This compound also had a nuclei count in assay [2] of 137%. Moreover, the z-score was 0.867 in assay [3] (setting [10]), -0.34 in [3] (setting [11]) and 0.0587 in assay [3] (setting [12]). In addition, the fluorescence slope in assay [5] is -0.302 (inactive). Further, the NADPH fluorescence slope in [6] was 2.3e-06 (inactive). The slope in assay [7] is 0.00419 (inactive). Moreover, the compound was called inactive in assay [8].

As to `COc1ccc(/C(O)=C2/C(=O)C(=O)N(CCCN(C)C)C2c2cccc(Cl)c2)cc1OC` (centres undefined), in assay [1], the cell count turned out to be 382. For the same compound, the inhibition in assay [1] is -1.1% (inactive); in assay [2], -135% (inactive); in [4], 3.66% (inactive); in assay [9], 0.268% (inactive). The nuclei count in [2] turned out to be 155%. The z-score in assay [3] (setting [10]) was -1.5; in [3] (setting [11]), 0.328; in assay [3] (setting [12]), 0.495. Also, the fluorescence slope in [5] is -0.393 (inactive). For the same compound, in assay [6], the NADPH fluorescence slope was -5.4e-05 (inactive). Further, in [7], the slope was 0.00697 (inactive). Also, the compound was classed as inactive in assay [8].

Take `N#Cc1c(N)sc(=S)c2c1CCCCC2`: in assay [1], the cell count is 560. Also, the inhibition in assay [1] is -3.2% (inactive); in assay [2], -130% (inactive); in assay [4], -0.608% (inactive); in assay [9], 6.84% (inactive). Moreover, the nuclei count in [2] worked out at 180%. The figures for the z-score in [3] (setting [10]), in assay [3] (setting [11]) and in [3] (setting [12]) were -0.472, -0.421 and 0.0305, respectively. Moreover, in [5], the fluorescence slope is -0.339 (inactive). For the same compound, the NADPH fluorescence slope in assay [6] was 2.8e-06 (inactive). In [7], the slope was 0.00229 (inactive). Besides, the call in [8] was inactive.

Take `Cc1ccccc1NC(=O)NCCc1nc2ccccc2[nH]1`: the cell count in assay [1] stood at 543. The inhibition in [1] was 1.8% (inactive); in [2], -92.3% (inactive); in [4], -11% (inactive); in [9], -6.75% (inactive). The compound also showed a nuclei count in assay [2] of 163%. Besides, the z-score is -1.18 in assay [3] (setting [10]), -0.333 in [3] (setting [11]) and 2.49 in assay [3] (setting [12]). Moreover, the fluorescence slope in assay [5] is -0.474 (inactive). In addition, the NADPH fluorescence slope in assay [6] was -0.000294 (inactive). In assay [7], the slope is 0.00493 (inactive). The outcome in assay [8] was inactive.

As to `COc1cccc(-c2nn3c(-c4ccccn4)nnc3s2)c1`, in [1], the cell count worked out at 630. The inhibition is -8% (inactive) in assay [1], -117% (inactive) in assay [2], 15.5% (inactive) in [4] and 65.3% (active) in assay [9]. Also, the nuclei count in assay [2] worked out at 150%. Besides, the z-score in assay [3] (setting [10]) is 0.488; in assay [3] (setting [11]), -0.624; in assay [3] (setting [12]), -0.933. Moreover, the fluorescence slope in assay [5] was -0.454 (inactive). In addition, in assay [6], the NADPH fluorescence slope is -0.000157 (inactive). Further, in [7], the slope is 0.00706 (inactive). The compound was called inactive in [8].

With `CCCc1[nH]n(-c2nc3ccccc3s2)c(=O)c1C=NCCN1CCOCC1`, in assay [1], the cell count amounted to 538. For the same compound, the inhibition in assay [1] was 1.3% (inactive); in assay [2], -110% (inactive); in assay [4], 7.93% (inactive); in assay [9], 19.8% (inactive). In addition, the nuclei count in assay [2] amounted to 123%. In addition, the z-score in assay [3] (setting [10]) is -0.895; in assay [3] (setting [11]), 0.406; in assay [3] (setting [12]), -1.01. In addition, in assay [5], the fluorescence slope was -0.474 (inactive). For the same compound, the NADPH fluorescence slope in assay [6] was -4e-05 (inactive). The slope in assay [7] is 0.00553 (inactive). Moreover, the compound was classed as inactive in assay [8].

Consider `COCc1[nH]nc2c1C(c1cccc(OC)c1)C(C#N)=C(N)O2` (centres undefined), for which the cell count in assay [1] was 637. Also, the inhibition in assay [1] was -2.3% (inactive); in [2], -17.7% (inactive); in [4], -2.29% (inactive); in assay [9], 2.83% (inactive). Also, the nuclei count in assay [2] came out at 174%. Moreover, the z-score in [3] (setting [10]) was 0.403; in [3] (setting [11]), -0.811; in [3] (setting [12]) it was -1.74. Moreover, the fluorescence slope in [5] is -0.403 (inactive). Moreover, in assay [6], the NADPH fluorescence slope was -3.7e-05 (inactive). Besides, in assay [7], the slope was 0.00513 (inactive). For the same compound, the call in [8] was inactive.

The record behind these values is PubChem BioAssay.
